Columns and labels:
[1] = molecular target: GABA-A receptor; anion channel; experiment: Displacement of [3H]-Muscimol from GABAA receptor in rat brain incubated for 90 mins by microbeta scintillation counting method; assay type: tissue-based
In short: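 Radioligand binding run by the NIMH Psychoactive Drug Screening Program. Otherwise Ki comes from sigmoidal curve fits of triplicate measurements in a single experiment, or is averaged over repeated experiments each run in triplicate.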

[2] = molecular target: Sodium-dependent noradrenaline transporter (Homo sapiens, UniProt P23975); experiment: Displacement of [3H]-Nisoxetine from human recombinant NET receptor expressed in stable HEK cells after 90 mins by microbeta scintillation counting method; assay type: cell-based
In short: (§1)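 Radioligand binding run by the NIMH Psychoactive Drug Screening Program. […] Otherwise Ki comes from sigmoidal curve fits of triplicate measurements in a single experiment, or is averaged over repeated experiments each run in triplicate.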

[3] = molecular target: T1, Muscarinic acetylcholine receptor M4 (Homo sapiens) (UniProt P08173); experiment: Displacement of [3H]-QNB/[3H]-NMS from human recombinant Muscarinic acetylcholine M4 receptor expressed in stable CHO cells at 10 uM after 90 mins by microbeta scintillation counting method relative to control; assay type: cell-based
T1 sequence (whole entry): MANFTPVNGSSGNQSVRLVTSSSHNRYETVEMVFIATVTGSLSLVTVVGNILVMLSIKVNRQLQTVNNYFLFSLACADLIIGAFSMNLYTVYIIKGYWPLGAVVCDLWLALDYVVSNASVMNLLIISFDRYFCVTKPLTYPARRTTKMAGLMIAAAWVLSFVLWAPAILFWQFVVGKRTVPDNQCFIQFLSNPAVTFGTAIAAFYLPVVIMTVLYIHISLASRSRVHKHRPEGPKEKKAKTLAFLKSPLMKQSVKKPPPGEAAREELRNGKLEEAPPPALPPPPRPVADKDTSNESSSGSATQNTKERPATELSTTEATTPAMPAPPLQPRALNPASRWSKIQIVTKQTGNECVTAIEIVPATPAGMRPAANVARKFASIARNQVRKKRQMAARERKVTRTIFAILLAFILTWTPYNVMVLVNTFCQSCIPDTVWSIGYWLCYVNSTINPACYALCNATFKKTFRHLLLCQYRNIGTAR

[4] = molecular target: 5-hydroxytryptamine receptor 6 (Homo sapiens, UniProt P50406); experiment: Displacement of [3H]-LSD from human recombinant 5-HT6 receptor expressed in stable HEK cells after 90 mins by microbeta scintillation counting method; assay type: cell-based; in short: as §1
[5] = molecular target: Beta-3 adrenergic receptor (Homo sapiens, UniProt P13945); experiment: Displacement of [3H]-CGP12177 from human recombinant adrenergic Beta3 receptor expressed in Flp-In HEK cells at 10 uM after 90 mins by microbeta scintillation counting method relative to control; assay type: cell-based; in short: as §1
Histamine H3 receptor = Histamine H3 receptor (Homo sapiens, UniProt Q9Y5N1); experiment: Displacement of [3H]-alpha-methylhistamine from human recombinant histamine H3 receptor expressed in Flp-In HEK cells after 90 mins by microbeta scintillation counting method; assay type: cell-based
In short: (§2)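 Radioligand binding was run by the NIMH Psychoactive Drug Screening Program. Compounds were first screened at 10 μM. Those giving ≥50% binding were taken to full competition curves. Ki is reported as pKi from a sigmoidal curve fit of triplicate measurements in a single experiment; the error is the curve-fit error.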

[6] = molecular target: Beta-2 adrenergic receptor (Homo sapiens, UniProt P07550); experiment: Displacement of [3H]-CGP12177 from human recombinant adrenergic Beta2 receptor expressed in Flp-In HEK cells after 90 mins by microbeta scintillation counting method; assay type: cell-based; in short: as §1
[7] = molecular target: T2, Alpha-2C adrenergic receptor (Homo sapiens) (UniProt P18825); experiment: Displacement of [3H]-Rauwolscine from human recombinant adrenergic Alpha2C receptor expressed in stable MDCK cells at 10 uM after 90 mins by microbeta scintillation counting method relative to control; assay type: cell-based
T2 sequence (whole entry): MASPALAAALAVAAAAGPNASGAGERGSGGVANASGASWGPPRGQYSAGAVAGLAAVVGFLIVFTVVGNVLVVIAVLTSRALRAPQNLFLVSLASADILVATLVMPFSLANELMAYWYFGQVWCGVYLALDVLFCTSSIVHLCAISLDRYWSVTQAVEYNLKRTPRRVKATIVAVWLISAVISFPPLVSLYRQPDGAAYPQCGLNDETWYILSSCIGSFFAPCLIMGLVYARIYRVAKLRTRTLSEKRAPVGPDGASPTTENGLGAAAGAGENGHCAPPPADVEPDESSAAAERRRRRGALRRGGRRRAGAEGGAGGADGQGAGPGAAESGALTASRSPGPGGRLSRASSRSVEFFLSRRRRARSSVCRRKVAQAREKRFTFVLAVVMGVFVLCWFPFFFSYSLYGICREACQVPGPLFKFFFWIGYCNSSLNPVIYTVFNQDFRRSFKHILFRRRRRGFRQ

[8] = molecular target: T3, D(4) dopamine receptor (Homo sapiens) (UniProt P21917); experiment: Displacement of [3H]-methylspiperone from human recombinant dopamine D4 receptor expressed in Stable HEK cells at 10 uM after 90 mins by microbeta scintillation counting method relative to control; assay type: cell-based
T3 sequence (whole entry): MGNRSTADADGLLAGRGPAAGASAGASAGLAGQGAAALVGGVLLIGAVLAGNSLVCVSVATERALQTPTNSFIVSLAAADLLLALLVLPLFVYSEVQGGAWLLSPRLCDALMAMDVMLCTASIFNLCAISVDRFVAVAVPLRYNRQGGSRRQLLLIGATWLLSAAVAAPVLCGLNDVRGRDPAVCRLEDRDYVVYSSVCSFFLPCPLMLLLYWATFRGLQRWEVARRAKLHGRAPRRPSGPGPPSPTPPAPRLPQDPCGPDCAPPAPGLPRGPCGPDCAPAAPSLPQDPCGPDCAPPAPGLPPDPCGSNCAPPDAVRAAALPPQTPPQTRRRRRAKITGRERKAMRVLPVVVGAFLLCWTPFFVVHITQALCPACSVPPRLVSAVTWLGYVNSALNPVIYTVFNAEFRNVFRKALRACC

[9] = molecular target: 5-hydroxytryptamine receptor 1B (Homo sapiens, UniProt P28222); experiment: Displacement of [3H]5-CT from human recombinant 5-HT1B receptor expressed in stable HEK cells after 90 mins by microbeta scintillation counting method; assay type: cell-based; in short: as §2
Sequence of 5-hydroxytryptamine receptor 1B (P28222 whole entry): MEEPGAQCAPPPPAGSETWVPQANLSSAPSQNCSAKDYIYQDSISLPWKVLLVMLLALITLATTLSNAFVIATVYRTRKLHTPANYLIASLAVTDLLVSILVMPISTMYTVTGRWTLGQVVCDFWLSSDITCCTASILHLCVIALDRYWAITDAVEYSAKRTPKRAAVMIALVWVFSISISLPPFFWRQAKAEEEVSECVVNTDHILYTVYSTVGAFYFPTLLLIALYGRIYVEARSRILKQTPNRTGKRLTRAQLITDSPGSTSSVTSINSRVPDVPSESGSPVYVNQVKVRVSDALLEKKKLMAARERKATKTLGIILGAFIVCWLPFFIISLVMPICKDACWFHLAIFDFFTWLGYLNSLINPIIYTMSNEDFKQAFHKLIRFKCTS

Sequence of Sodium-dependent noradrenaline transporter (P23975 whole entry): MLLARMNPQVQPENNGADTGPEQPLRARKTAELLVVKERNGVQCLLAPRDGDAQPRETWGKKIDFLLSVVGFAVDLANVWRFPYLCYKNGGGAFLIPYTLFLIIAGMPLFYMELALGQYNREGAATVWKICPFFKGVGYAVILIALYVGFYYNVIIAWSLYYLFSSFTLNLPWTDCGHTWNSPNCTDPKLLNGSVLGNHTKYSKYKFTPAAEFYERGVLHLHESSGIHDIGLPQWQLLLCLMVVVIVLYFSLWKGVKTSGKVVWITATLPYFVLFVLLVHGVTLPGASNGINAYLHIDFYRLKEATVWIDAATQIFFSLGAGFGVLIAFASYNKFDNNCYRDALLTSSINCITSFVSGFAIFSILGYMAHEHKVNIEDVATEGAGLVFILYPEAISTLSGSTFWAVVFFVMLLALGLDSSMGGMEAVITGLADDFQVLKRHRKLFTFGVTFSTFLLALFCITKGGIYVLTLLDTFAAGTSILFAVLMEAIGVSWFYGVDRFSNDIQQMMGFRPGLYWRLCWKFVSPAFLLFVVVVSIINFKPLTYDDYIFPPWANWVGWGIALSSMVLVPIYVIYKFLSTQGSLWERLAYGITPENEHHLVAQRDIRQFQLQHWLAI
Sequence of Histamine H3 receptor (Q9Y5N1 whole entry): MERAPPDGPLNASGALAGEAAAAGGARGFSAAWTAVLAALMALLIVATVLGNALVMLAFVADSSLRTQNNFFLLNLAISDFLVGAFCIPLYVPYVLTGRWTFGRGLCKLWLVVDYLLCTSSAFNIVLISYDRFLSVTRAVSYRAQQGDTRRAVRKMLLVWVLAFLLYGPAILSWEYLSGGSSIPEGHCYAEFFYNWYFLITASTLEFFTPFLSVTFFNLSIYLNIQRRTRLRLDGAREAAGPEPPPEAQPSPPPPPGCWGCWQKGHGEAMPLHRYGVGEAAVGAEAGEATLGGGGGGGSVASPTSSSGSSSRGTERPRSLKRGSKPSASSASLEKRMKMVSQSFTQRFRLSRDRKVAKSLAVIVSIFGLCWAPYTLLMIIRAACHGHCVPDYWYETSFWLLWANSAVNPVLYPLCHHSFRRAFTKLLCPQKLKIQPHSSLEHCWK
Sequence of Beta-2 adrenergic receptor (P07550 whole entry): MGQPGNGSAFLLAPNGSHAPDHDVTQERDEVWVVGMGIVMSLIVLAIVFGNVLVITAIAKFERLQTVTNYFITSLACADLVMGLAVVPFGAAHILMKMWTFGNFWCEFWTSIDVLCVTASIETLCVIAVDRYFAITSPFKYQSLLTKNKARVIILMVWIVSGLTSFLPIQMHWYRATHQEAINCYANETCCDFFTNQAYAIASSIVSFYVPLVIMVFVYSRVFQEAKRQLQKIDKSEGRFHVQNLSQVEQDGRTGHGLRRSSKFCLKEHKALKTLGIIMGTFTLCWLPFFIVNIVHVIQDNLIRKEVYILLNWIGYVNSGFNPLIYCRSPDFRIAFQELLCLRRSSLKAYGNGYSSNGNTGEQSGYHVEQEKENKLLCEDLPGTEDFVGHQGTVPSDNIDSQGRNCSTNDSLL
Sequence of 5-hydroxytryptamine receptor 6 (P50406 whole entry): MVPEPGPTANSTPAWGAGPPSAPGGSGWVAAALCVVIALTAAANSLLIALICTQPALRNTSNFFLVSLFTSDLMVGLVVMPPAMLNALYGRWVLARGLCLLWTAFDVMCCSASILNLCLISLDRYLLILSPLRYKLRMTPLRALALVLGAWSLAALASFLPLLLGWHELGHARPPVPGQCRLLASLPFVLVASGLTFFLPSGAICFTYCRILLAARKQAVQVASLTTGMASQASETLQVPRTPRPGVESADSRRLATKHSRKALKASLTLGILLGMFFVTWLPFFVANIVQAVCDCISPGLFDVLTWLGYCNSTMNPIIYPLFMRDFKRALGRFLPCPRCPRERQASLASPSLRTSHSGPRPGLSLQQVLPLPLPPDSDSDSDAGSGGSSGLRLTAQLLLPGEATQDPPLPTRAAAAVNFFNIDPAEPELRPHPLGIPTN
Sequence of Beta-3 adrenergic receptor (P13945 whole entry, looked up): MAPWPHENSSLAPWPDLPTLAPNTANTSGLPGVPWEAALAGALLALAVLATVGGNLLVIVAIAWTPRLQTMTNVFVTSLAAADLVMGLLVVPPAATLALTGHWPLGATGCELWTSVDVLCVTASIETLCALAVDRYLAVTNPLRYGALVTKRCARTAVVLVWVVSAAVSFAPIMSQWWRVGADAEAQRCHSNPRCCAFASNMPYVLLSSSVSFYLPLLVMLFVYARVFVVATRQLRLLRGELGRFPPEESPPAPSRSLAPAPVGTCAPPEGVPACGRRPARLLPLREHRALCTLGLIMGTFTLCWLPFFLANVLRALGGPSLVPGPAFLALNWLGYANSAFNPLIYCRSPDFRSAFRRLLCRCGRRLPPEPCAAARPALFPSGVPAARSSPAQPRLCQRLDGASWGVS

Row | SMILES | pKi [1] | Ki [2] | inhibition [3] | Ki [4] | inhibition [5] | Ki (Histamine H3 receptor) | Ki [6] | inhibition [7] | inhibition [8] | Ki [9]
1 | CC[C@H]1c2cc(C)ccc2OC[C@@]1(C)N (racemic) | < 5 | 0.316 µM | < 50% | > 10 µM | < 50% | > 10 µM | > 10 µM | < 50% | < 50% | > 10 µM
2 | C[C@@]12CN(c3ccccc3)c3ccccc3[C@@H]1CCN2 (racemic) |  | 1.58 µM |  | > 10 µM |  |  | > 10 µM |  |  | > 10 µM
3 | CC[C@H]1c2cc(OC)ccc2CC[C@@]1(C)N (racemic) | < 5 | 2.51 µM | < 50% | > 10 µM | < 50% | > 10 µM | 5.01 µM | < 50% | < 50% | > 10 µM
4 | COc1cc(OC)c2c(c1)OC[C@@]1(C)NCC[C@@H]21 (racemic) | < 5 | > 10 µM | < 50% | > 10 µM | < 50% |  | 0.575 µM | < 50% | < 50% | > 10 µM
5 | CC[C@H]1c2ccccc2N(c2ccccc2)C[C@@]1(C)N (racemic) |  | 0.398 µM |  | > 10 µM |  | 3.98 µM | > 10 µM |  |  | > 10 µM

— ChEMBL document CHEMBL4304834, “3-Amino-chromanes and Tetrahydroquinolines as Selective 5-HT2B, 5-HT7, or σ1 Receptor Ligands” (ACS Med Chem Lett, 2019)
